According to ChEMBL document CHEMBL3425433, “Discovery of bicyclic pyrazoles as class III histone deacetylase SIRT1 and SIRT2 inhibitors” (Bioorg Med Chem Lett, 2015):

Biological target: T1, NAD-dependent protein deacetylase sirtuin-1 (Homo sapiens) (UniProt Q96EB6)
T1 sequence (whole entry): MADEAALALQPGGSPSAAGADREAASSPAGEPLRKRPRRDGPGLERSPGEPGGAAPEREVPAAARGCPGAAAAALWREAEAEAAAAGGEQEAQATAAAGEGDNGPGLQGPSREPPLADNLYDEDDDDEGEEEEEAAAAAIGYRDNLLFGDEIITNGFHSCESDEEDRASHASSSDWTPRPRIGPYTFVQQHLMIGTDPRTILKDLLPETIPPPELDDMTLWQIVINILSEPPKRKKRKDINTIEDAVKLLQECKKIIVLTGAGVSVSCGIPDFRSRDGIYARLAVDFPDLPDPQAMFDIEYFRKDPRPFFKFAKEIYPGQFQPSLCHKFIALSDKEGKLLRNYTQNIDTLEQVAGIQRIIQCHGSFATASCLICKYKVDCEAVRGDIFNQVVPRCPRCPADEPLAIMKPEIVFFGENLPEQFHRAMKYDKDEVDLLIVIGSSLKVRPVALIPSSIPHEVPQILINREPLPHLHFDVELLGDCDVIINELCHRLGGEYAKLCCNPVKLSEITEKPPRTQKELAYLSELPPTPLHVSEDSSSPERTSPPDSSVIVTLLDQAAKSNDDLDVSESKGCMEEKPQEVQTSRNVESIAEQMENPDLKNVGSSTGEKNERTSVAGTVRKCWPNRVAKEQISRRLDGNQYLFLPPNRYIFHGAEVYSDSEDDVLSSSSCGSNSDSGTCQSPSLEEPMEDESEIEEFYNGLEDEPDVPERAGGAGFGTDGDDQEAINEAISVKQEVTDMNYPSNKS
Assay: Inhibition of SIRT1-mediated endogenous p53 deacetylase activity in human Namalwa cells assessed as concentration required to […] to twice the basal level after 3 hrs by ELISA
Format: cell-based
How it was run: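 Namalwa cells, 50,000/well, were exposed 3 h at 37 °C, 5% CO2, to 0.005–50 µM final (0.95% DMSO). Lysates were ELISA-captured on anti-p53 (DO-1), probed overnight with anti-acetyl-Lys382-p53, then HRP conjugate and Amplex Red (15 min; ex 550/em 610 nm). IC2xB is the concentration doubling basal (lowest) fluorescence. Means of three experiments.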

INH: 0.6 µM
SMILES: NC(=O)C1CCCc2c1[nH]c1ccc(Cl)cc21 (racemic)
